Compounds with a hit are over-represented: about 1.5% of the library has one in this group of screens.
Rpn11 inh: Rpn11 (PSMD14) deubiquitinase inhibitors, primary screen, biochemical, fluorescence polarization, uHTS; human 26S proteasome, Ub4-pepOG fluorescence polarization; 20S core pre-blocked with epoxomicin; inhibition, % at 20 µM; hit rate 0.59% among 360,000; AID 588493, 2011;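 active means inhibition at 20 µM, scaled to each plate's controls, above about 33%, limit read from the data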
CSN deneddyl inh: inhibitors of CSN-mediated cullin deneddylation, primary screen, biochemical, fluorescence polarization, uHTS. AID 651999, 2013. hit rate 0.38% among 360,000. inhibition, % at 12.5 µM. Purified CSN, SCF-Nedd8-OG deneddylation;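 active means pattern-corrected inhibition above about 35%, with an unprinted fluorescence ratio check between 0.5 and 1.5, limit read from the data, passing the limit was not always enough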;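 further: 0% = enzyme with substrate and 100% = substrate without enzyme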
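Test system: purified human Csn5 enzyme expressed in HEK293T cells. Amount: 0.24 nM enzyme. Reagent: SCFSkp2-Nedd8OG substrate at 10 nM final. Schedule: 90 min incubation of compound, enzyme and substrate at room temperature. Detection: fluorescence polarization. Read-out: % inhibition of substrate cleavage by Csn5.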
HNF4A DNA FP: change in binding of human HNF4A to DNA, primary screen, biochemical, fluorescence polarization, FITC-DNA. 1 h. activity change, % at 10 µM. hit rate 0.3% among 360,000; in the data active means activity change above about 30%, passing the limit was not always enough
TPT1 inhibitor: Candida albicans TPT1 enzyme inhibitors, primary screen, biochemical, fluorescence polarization. tRNA 2'-phosphotransferase TPT1 (Candida albicans SC5314). recombinant caTPT1, FP RNA substrate dephosphorylation. inhibition, % at 5 µM. hit rate 0.81% among 300,000. AID 1962, 2009;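 active means inhibition above the mean of all tested compounds plus 3 SD, set per screening campaign, cut at about 24% in these data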;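 further: plate controls were DMSO alone for no effect and ferristatin control at 100 nM for full effect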
CSN5 deneddyl: Csn5 deneddylation inhibitors, confirmation, biochemical, fluorescence polarization, single concentration, SCF-Nedd8OG substrate | shares compounds with CSN deneddyl inh | Csn5 deneddylation of SCF-Nedd8OG, 90 min | inhibition, % at 16.6 µM | hit rate 62% among 540; in the data active means inhibition above about 50%;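 further: 0% = DMSO with enzyme and 100% = no enzyme wells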
MMP-2 counter: MMP-2 protease inhibition counter-screen, confirmation, counter-screen for CSN deneddylation inhibitor project, biochemical, fluorescence, single concentration; recombinant MMP-2, FRET substrate fluorescence, 60 min; hit rate 33% among 540; shares compounds with CSN deneddyl inh; inhibition, % at 16.6 µM;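 active means corrected plate-normalized z-score of 5 or more, or -5 or less, or inhibition of 15% or more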;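 further: plate controls were DMSO wells with enzyme for no effect and buffer wells lacking MMP-2 for full effect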
Thrombin counter: blocks bovine thrombin in a CSN deneddylation counter-screen | shares compounds with CSN deneddyl inh | bovine thrombin cleavage of Ub4-pepOG, fluorescence polarization | inhibition, % at 16.6 µM | hit rate 49% among 540 | AID 720656;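 active means inhibition at or above a set limit, with a fluorescence interference ratio between 0.5 and a set maximum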
Target sequence (P00735 whole entry, looked up): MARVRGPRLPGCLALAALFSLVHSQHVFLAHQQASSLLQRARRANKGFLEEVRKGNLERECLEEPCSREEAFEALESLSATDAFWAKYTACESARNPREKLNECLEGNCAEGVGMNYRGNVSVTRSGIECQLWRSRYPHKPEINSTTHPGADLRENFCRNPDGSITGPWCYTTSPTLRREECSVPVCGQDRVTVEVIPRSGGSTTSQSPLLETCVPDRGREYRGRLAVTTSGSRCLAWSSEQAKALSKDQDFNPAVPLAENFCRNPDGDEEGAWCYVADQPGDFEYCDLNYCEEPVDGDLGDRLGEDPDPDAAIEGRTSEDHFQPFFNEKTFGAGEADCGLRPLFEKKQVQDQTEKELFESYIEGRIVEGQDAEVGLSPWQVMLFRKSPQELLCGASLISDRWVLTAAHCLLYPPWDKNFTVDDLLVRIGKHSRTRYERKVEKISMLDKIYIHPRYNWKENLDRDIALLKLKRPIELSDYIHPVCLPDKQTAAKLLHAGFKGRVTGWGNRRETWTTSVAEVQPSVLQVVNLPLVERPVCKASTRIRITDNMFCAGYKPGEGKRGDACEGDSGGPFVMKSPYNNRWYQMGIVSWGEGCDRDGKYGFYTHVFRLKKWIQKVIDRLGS
Active calls of the source: *.

For O=C(CCl)Nc1nc(-c2ccco2)c(-c2ccco2)s1 the results were Rpn11 inh 15, CSN deneddyl inh 43*, HNF4A DNA FP 2, TPT1 inhibitor 9, CSN5 deneddyl 79*, MMP-2 counter 5 and Thrombin counter -1.
Screening O=C(O)CCCN1C(=O)/C(=C\C(Cl)=C\c2ccccc2)SC1=S returned Rpn11 inh -4, CSN deneddyl inh 40*, HNF4A DNA FP -7, CSN5 deneddyl 75*, MMP-2 counter 30* and Thrombin counter -3.
CCN1C(=O)C2(SC(NC(C)=O)=NN2C(C)=O)c2cc(C)ccc21 (centres undefined) was read as Rpn11 inh -2, CSN deneddyl inh 3, HNF4A DNA FP 1 and TPT1 inhibitor -1.
CC1=C(C(=O)OC(C)C)C(c2ccc(Cl)cc2)n2c(sc(=Cc3ccc(OCC(=O)O)cc3)c2=O)=N1 (centres undefined) was read as CSN deneddyl inh 84*, HNF4A DNA FP -15, CSN5 deneddyl 21, MMP-2 counter 10 and Thrombin counter 26*.
CN(CCc1ccccc1)C(c1ccnc2ccccc12)c1nnnn1-c1ccc2c(c1)OCCO2 (centres undefined) was read as CSN deneddyl inh 5 and HNF4A DNA FP -4.
CC(=O)c1cccc(NC(=O)/C=C/c2ccc([N+](=O)[O-])s2)c1 was read as Rpn11 inh 20, CSN deneddyl inh 35*, HNF4A DNA FP 7, CSN5 deneddyl 97*, MMP-2 counter 6 and Thrombin counter 4.
For COC(=O)c1sc(N2C(=O)C(O)=C(C(=O)c3ccc(C)o3)C2c2ccc([N+](=O)[O-])cc2)nc1C (centres undefined) the results were Rpn11 inh 14, CSN deneddyl inh 6, HNF4A DNA FP 3 and TPT1 inhibitor 2.
`COC(=O)c1ccc2nc(-c3ccc(Cl)cc3)c(Cc3ccc(OC)cc3C)n2c1` gave CSN deneddyl inh 5 and HNF4A DNA FP 17.
Screening Cc1cc(N)c2cc(NC(=O)/C=C/c3ccccc3Cl)ccc2n1 returned Rpn11 inh 136*, CSN deneddyl inh 108*, HNF4A DNA FP 37*, TPT1 inhibitor -2, CSN5 deneddyl -39, MMP-2 counter 54* and Thrombin counter -5.
`Nc1cccc2c1C(=O)N(C(=O)/C=C/c1ccc(F)cc1)C2=O` gave Rpn11 inh -8, CSN deneddyl inh 37*, HNF4A DNA FP -6, TPT1 inhibitor -6, CSN5 deneddyl 69*, MMP-2 counter 9 and Thrombin counter 4.
CC(=O)OC[C@]12CC[C@H]3[C@@](C)(CC[C@H]4C(C)(C)CCC[C@]34C)[C@@H]1CC(C1=CC(=O)OC1O)O2 (some centres undefined) was read as Rpn11 inh 58*, CSN deneddyl inh 35*, HNF4A DNA FP -19, CSN5 deneddyl 1, MMP-2 counter -1 and Thrombin counter -10.
`CC(C)(C)c1csc(NC(=O)c2cccs2)n1` gave Rpn11 inh -10, CSN deneddyl inh 3, HNF4A DNA FP -2 and TPT1 inhibitor -1.
For Cc1cc(/C=c2\sc3nc4ccccc4n3c2=O)c(C)n1-c1ccc(C(=O)O)cc1 the results were Rpn11 inh 35, CSN deneddyl inh 35*, HNF4A DNA FP -3, CSN5 deneddyl 38, MMP-2 counter 8 and Thrombin counter 27*.
Oc1ccc(C2=Nn3c(nnc3-c3ccco3)SC2)cc1O was read as Rpn11 inh -4, CSN deneddyl inh 38*, HNF4A DNA FP -3, TPT1 inhibitor -4, MMP-2 counter 31* and Thrombin counter 14.
Nc1c(/C=C2/C=CC(=O)C(O)=C2)c(=O)nc2sc(CC(=O)N3CCCC3)nn12 was read as Rpn11 inh 30, CSN deneddyl inh 39*, HNF4A DNA FP -2, TPT1 inhibitor 5, CSN5 deneddyl 25, MMP-2 counter 36* and Thrombin counter 37*.
Screening COC(=O)CN1C(=S)N(c2ccc(OC)cc2)C(=O)/C1=C/c1ccc(OC)cc1 returned Rpn11 inh 1, CSN deneddyl inh 5, HNF4A DNA FP 5 and TPT1 inhibitor -1.
For CCOC(=O)N1CCN(S(=O)(=O)c2ccc(C(=O)Nc3sc4c(c3C(=O)OC)CCN(C)C4)cc2)CC1 the results were Rpn11 inh 1, CSN deneddyl inh -1, HNF4A DNA FP 7 and TPT1 inhibitor -2.
O=C(/C=C/c1ccco1)Nc1scc(-c2ccccc2)c1C(=O)O was read as Rpn11 inh 34, CSN deneddyl inh 38*, HNF4A DNA FP -36, TPT1 inhibitor 0, CSN5 deneddyl 25, MMP-2 counter 9 and Thrombin counter 6.
For Cc1ccc(NC(=O)CN2C(=O)S/C(=C\c3ccc(-c4cccc(C(=O)O)c4C)o3)C2=O)cc1 the results were TPT1 inhibitor 6.
`COc1ccccc1-c1nnc(SCC(=O)Nc2ccc(N3CCOCC3)cc2)n1N` gave Rpn11 inh -1, CSN deneddyl inh 2 and HNF4A DNA FP -2.
CNC[C@@H]1Oc2cc(Br)ccc2S(=O)(=O)N([C@H](C)CO)C[C@@H]1C was read as Rpn11 inh -6, CSN deneddyl inh 1 and HNF4A DNA FP -1.
Screening COc1ccc(-c2csc(NC(=O)CSc3nc(C)nc4sc(C(=O)O)c(C)c34)n2)cc1 returned Rpn11 inh -19, CSN deneddyl inh 51*, HNF4A DNA FP -1, TPT1 inhibitor -4, CSN5 deneddyl -8, MMP-2 counter 13 and Thrombin counter 5.
Screening COc1cc2c(oc(=O)c3cc(C)cc(OC)c32)c2c(C3OC(C)C(O)C(C)(O)C3O)ccc(O)c12 (centres undefined) returned Rpn11 inh 7, CSN deneddyl inh 35*, HNF4A DNA FP -11, CSN5 deneddyl 107*, MMP-2 counter 6 and Thrombin counter 0.
O=[N+]([O-])c1cc2oc3c(c2c(C=NCc2ccccc2)c1O)CCCC3 was read as CSN deneddyl inh 74*, HNF4A DNA FP 33, TPT1 inhibitor 1, CSN5 deneddyl 82*, MMP-2 counter 0 and Thrombin counter 18*.
For COc1ccccc1/C=C/C(=O)OCC(=O)Nc1c(C)nn(-c2ccccc2)c1C the results were Rpn11 inh -3, CSN deneddyl inh -1 and HNF4A DNA FP 3.
`CCc1ccc(/C=C2\SC(=S)N(CCCC(=O)NC3=NCCS3)C2=O)cc1` gave Rpn11 inh 3, CSN deneddyl inh -2 and HNF4A DNA FP -2.

Screening results deposited in PubChem by several laboratories.
